Each block holds one molecule with its values, some of them ahead of it.
How the values were obtained:
[1] = system: orthotopic 4T1 breast tumors; experiment: Tumor treatment study, orthotopic 4T1 breast tumors; type: in vivo, mouse; conditions: DOX 3 mg/kg + 4 µmol/kg iNGR i.v. every other day
4T1 tumors = conditions: no penetrating peptide; cited from earlier work
tumors = conditions: cited from earlier work
NRP-1 = NRP-1 (Homo sapiens, UniProt O14786); experiment: Dose-dependent binding of phage to purified NRP-1; conditions: phage-displayed peptide, Fig. 1E; for Phage binding to immobilized NRP-1: anti-T7 phage antibody / HRP detection
NRP-1, sequence (O14786 22-923): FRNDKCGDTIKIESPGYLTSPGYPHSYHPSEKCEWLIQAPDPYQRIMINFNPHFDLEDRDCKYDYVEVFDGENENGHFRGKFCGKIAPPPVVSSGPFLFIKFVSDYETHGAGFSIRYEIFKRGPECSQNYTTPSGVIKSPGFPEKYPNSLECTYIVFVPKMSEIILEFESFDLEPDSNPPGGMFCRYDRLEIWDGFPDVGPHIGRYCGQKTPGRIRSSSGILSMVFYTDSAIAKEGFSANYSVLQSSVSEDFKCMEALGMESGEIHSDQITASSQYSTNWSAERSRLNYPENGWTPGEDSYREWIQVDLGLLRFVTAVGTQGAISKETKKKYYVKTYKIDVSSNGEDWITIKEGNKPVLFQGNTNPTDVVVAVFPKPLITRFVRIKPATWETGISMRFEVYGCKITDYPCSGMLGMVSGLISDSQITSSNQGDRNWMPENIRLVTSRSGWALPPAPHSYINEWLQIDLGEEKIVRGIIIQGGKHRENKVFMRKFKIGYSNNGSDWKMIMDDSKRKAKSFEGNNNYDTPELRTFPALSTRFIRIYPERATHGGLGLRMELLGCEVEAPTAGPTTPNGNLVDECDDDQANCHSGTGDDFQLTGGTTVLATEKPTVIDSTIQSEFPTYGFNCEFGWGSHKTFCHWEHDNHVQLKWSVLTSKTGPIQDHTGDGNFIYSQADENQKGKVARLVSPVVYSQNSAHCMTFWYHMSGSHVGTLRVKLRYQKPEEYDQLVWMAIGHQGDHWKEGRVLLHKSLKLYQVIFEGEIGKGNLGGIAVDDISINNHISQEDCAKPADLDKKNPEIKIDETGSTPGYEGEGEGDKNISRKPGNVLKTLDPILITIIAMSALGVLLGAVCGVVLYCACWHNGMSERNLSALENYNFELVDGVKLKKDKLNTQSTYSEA
Procedure, shortened: (§1)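 Peptide-displaying T7 phage was added over a range of phage amounts to purified NRP-1 or NRP-2 protein. Bound phage was detected with a rabbit anti-T7 phage antibody followed by an HRP-labeled goat anti-rabbit secondary antibody.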

NRP-2 = molecular target: T1, NRP-2 (Homo sapiens, UniProt O60462); experiment: Dose-dependent binding of phage to purified NRP-2; conditions: phage-displayed peptide, Fig. 1F; for Phage binding to immobilized NRP-2: anti-T7 phage antibody / HRP detection
T1 sequence (O60462 21-931): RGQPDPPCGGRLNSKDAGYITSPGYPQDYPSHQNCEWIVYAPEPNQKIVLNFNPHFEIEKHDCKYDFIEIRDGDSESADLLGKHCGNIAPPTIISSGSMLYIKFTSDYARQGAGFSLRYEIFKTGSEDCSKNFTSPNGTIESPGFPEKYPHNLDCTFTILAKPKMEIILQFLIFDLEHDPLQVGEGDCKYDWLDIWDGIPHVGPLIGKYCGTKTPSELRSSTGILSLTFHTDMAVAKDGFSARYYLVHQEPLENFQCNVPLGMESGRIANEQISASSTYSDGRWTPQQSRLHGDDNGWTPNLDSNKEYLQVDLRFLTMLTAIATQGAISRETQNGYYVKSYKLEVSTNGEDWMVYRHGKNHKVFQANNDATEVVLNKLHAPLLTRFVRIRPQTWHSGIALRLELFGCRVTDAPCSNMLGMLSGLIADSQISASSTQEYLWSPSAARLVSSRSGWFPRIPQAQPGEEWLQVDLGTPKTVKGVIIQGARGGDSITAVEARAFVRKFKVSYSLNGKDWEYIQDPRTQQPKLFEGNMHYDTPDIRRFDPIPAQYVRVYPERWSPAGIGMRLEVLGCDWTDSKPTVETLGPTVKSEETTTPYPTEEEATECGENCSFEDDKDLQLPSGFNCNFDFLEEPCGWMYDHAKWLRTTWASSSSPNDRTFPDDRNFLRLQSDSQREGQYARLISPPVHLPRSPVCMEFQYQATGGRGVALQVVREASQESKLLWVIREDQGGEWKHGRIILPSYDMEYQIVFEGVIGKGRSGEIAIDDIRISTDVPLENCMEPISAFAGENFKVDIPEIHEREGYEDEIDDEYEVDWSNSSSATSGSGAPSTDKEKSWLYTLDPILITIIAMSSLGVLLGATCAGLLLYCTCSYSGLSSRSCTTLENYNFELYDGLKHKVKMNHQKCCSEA
Procedure, shortened: as §1

HUVECs = experiment: Mass spectrometry of peptide inside HUVECs after incubation with FAM-peptide; type: cell-based, human; conditions: Fig. S4

Molecule: COc1cccc2c1C(=O)c1c(O)c3c(c(O)c1C2=O)C[C@@](O)(C(=O)CO)C[C@@H]3O[C@H]1C[C@H](N)[C@H](O)[C@H](C)O1 [Doxorubicin, doxorubicin]
- Efficacy of doxorubicin given together with iNGR [1]: significantly more efficacious than the drug alone

Molecule: CGKRK
- Tumor homing and extravasation of NWs coated with the peptide (4T1 tumors): brings the NWs to tumor vessels, but does not trigger extravasation

Molecule: CGNKRTRGC [LyP-1]
- Tumor penetration (tumors): penetrates into tumors through the CendR/NRP mechanism

- Phage binding to immobilized NRP-1 (NRP-1): bound to the NRPs
- Phage binding to immobilized NRP-2 (NRP-2): bound to the NRPs
Molecule: CRGDK [iRGDt]

- Phage binding to immobilized NRP-1 (NRP-1): bound to the NRPs
- Affinity for NRP-1 compared with iRGDt (NRP-1): higher affinity
- Phage binding to immobilized NRP-2 (NRP-2): bound to the NRPs
- Affinity for NRP-2 compared with iRGDt (NRP-2): higher affinity
Molecule: CRNGR [iNGRt]

Molecule: FAM-CNGRC
- Peptide present inside HUVECs after incubation with FAM-peptide (HUVECs): did not penetrate into the cells

From paper PMC3548935 (Cancer research, 2012)
